According to ChEMBL document CHEMBL1135850, “P1 Phenethyl peptide boronic acid inhibitors of HCV NS3 protease” (Bioorg Med Chem Lett, 2002):
Peptide text beside a SMILES is read from it. * marks the point of attachment. X3 = CC1(C)[C@@H]2C[C@H]3OB([C@H](CCc4cccc(C(F)(F)F)c4)N*)O[C@@]3(C)[C@H]1C2; X4 = CC1(C)[C@@H]2C[C@H]3OB([C@H](CCc4cccc(F)c4)N*)O[C@@]3(C)[C@H]1C2; X1 = CC1(C)[C@@H]2C[C@H]3OB([C@H](CCc4ccccc4F)N*)O[C@@]3(C)[C@H]1C2; X6 = CC1(C)[C@@H]2C[C@H]3OB([C@H](CCCc4ccccc4)N*)O[C@@]3(C)[C@H]1C2; X15 = CC1(C)[C@@H]2C[C@H]3OB([C@H](Cc4ccccc4)N*)O[C@@]3(C)[C@H]1C2; X12 = CC(C)CC[C@H](N*)B1O[C@@H]2C[C@@H]3C[C@@H](C3(C)C)[C@]2(C)O1; X9 = CC1(C)[C@@H]2C[C@H]3OB([C@@H](N*)c4ccccc4)O[C@@]3(C)[C@H]1C2; X11 = CCCCCC[C@H](N*)B1O[C@@H]2C[C@@H]3C[C@@H](C3(C)C)[C@]2(C)O1; X13 = CCCCC[C@H](N*)B1O[C@@H]2C[C@@H]3C[C@@H](C3(C)C)[C@]2(C)O1; X14 = CCCC[C@H](N*)B1O[C@@H]2C[C@@H]3C[C@@H](C3(C)C)[C@]2(C)O1

Tests used:
NS3 = NS3 (Hepatitis C virus, UniProt A3EZJ3); assay: Binding affinity against Hepatitis C virus NS3 protease; parameters: species or system Hepacivirus hominis
In short: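 Continuous fluorescence assay with 4 nM NS3 protease plus NS4A cofactor peptide, in 50 mM Tris pH 7.0, 5 mM DTT, 50% glycerol, 2% CHAPS. Serially diluted inhibitors, given as boronic acid pinanediol esters, were preincubated with enzyme for 15 min. The reaction was started with the FRET ester substrate Ac-DED(EDANS)EEAbuψ[COO]ASK(DABCYL)-NH2 at ambient temperature and read at excitation 360 nm, emission 530 nm.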

Neutrophil elastase = molecular target: T1, Neutrophil elastase (Homo sapiens, UniProt P08246); assay: Inhibitory concentration against Human leukocyte Elastase
T1 sequence (P08246 whole entry): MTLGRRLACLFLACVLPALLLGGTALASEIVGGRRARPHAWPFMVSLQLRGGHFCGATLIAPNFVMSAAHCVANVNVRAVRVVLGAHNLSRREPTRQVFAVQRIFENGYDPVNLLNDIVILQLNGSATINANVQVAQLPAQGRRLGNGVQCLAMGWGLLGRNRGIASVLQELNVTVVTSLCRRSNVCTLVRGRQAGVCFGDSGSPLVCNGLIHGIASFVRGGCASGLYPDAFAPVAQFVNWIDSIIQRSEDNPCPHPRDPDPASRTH
In short: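 Human neutrophil elastase (stock 1 mg/mL in PBS with 10% glycerol) with MeO-Suc-Ala-Ala-Pro-Val-p-nitroanilide substrate in PBS at room temperature, DMSO ≤2%. Inhibitors were tested as pinanediol esters. Substrate hydrolysis was followed at 405 nm to derive kinetic parameters.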

SMILES	Ki (NS3) [nM]	IC50 (Neutrophil elastase) [nM]
CC(C)[C@H](NC(=O)[C@H](CCC(=O)O)NC(=O)[C@@H](N)CC(=O)O)C(=O)N[C@H](C(=O)N1CCC[C@@H]1C(=O)N[C@@H](CCc1ccccc1)B1O[C@@H]2C[C@@H]3C[C@@H](C3(C)C)[C@]2(C)O1)C(C)C		3500
Cc1cccc(CC[C@H](NC(=O)[C@H]2CCCN2C(=O)[C@@H](NC(=O)[C@@H](NC(=O)[C@H](CCC(=O)O)NC(=O)[C@@H](N)CC(=O)O)C(C)C)C(C)C)B2O[C@@H]3C[C@@H]4C[C@@H](C4(C)C)[C@]3(C)O2)c1		5700
CC(C)[C@H](NC(=O)[C@H](CCC(=O)O)NC(=O)[C@@H](N)CC(=O)O)C(=O)N[C@H](C(=O)N1CCC[C@@H]1C(=O)N[C@@H](CCc1ccc(C(F)(F)F)cc1)B1O[C@@H]2C[C@@H]3C[C@@H](C3(C)C)[C@]2(C)O1)C(C)C		1800
CC(C)[C@H](NC(=O)[C@H](CCC(=O)O)NC(=O)[C@@H](N)CC(=O)O)C(=O)N[C@H](C(=O)N1CCC[C@@H]1C(=O)N[C@@H](CCc1ccc(Cl)cc1)B1O[C@@H]2C[C@@H]3C[C@@H](C3(C)C)[C@]2(C)O1)C(C)C		1400
CC(C)[C@H](NC(=O)[C@H](CCC(=O)O)NC(=O)[C@@H](N)CC(=O)O)C(=O)N[C@H](C(=O)N1CCC[C@H]1C(=O)N[C@@H](CCCc1ccccc1)B1O[C@@H]2C[C@@H]3C[C@@H](C3(C)C)[C@]2(C)O1)C(C)C (H-DEVVP-X6)	200	
Cc1cccc(CC[C@H](NC(=O)[C@@H]2CCCN2C(=O)[C@@H](NC(=O)[C@@H](NC(=O)[C@H](CCC(=O)O)NC(=O)[C@@H](N)CC(=O)O)C(C)C)C(C)C)B2O[C@@H]3C[C@@H]4C[C@@H](C4(C)C)[C@]3(C)O2)c1	34	
CC(C)[C@H](NC(=O)[C@H](CCC(=O)O)NC(=O)[C@@H](N)CC(=O)O)C(=O)N[C@H](C(=O)N1CCC[C@H]1C(=O)N[C@H](B1O[C@@H]2C[C@@H]3C[C@@H](C3(C)C)[C@]2(C)O1)c1ccccc1)C(C)C (H-DEVVP-X9)	900	
CC(C)[C@H](NC(=O)[C@H](CCC(=O)O)NC(=O)[C@@H](N)CC(=O)O)C(=O)N[C@H](C(=O)N1CCC[C@H]1C(=O)N[C@@H](Cc1ccccc1)B1O[C@@H]2C[C@@H]3C[C@@H](C3(C)C)[C@]2(C)O1)C(C)C (H-DEVVP-X15)	500	
CC(C)C[C@H](NC(=O)[C@H]1CCCN1C(=O)[C@@H](NC(=O)[C@@H](NC(=O)[C@H](CCC(=O)O)NC(=O)[C@@H](N)CC(=O)O)C(C)C)C(C)C)B1O[C@@H]2C[C@@H]3C[C@@H](C3(C)C)[C@]2(C)O1		60
CC(C)[C@H](NC(=O)[C@H](CCC(=O)O)NC(=O)[C@@H](N)CC(=O)O)C(=O)N[C@H](C(=O)N1CCC[C@@H]1C(=O)N[C@@H](CCc1ccc(F)cc1)B1O[C@@H]2C[C@@H]3C[C@@H](C3(C)C)[C@]2(C)O1)C(C)C		800
CCCCCC[C@H](NC(=O)[C@@H]1CCCN1C(=O)[C@@H](NC(=O)[C@@H](NC(=O)[C@H](CCC(=O)O)NC(=O)[C@@H](N)CC(=O)O)C(C)C)C(C)C)B1O[C@@H]2C[C@@H]3C[C@@H](C3(C)C)[C@]2(C)O1 (H-DEVVP-X11)	13	
CCCCC[C@H](NC(=O)[C@@H]1CCCN1C(=O)[C@@H](NC(=O)[C@@H](NC(=O)[C@H](CCC(=O)O)NC(=O)[C@@H](N)CC(=O)O)C(C)C)C(C)C)B1O[C@@H]2C[C@@H]3C[C@@H](C3(C)C)[C@]2(C)O1 (H-DEVVP-X13)	12	
CC(C)[C@H](NC(=O)[C@H](CCC(=O)O)NC(=O)[C@@H](N)CC(=O)O)C(=O)N[C@H](C(=O)N1CCC[C@H]1C(=O)N[C@@H](CCc1ccccc1F)B1O[C@@H]2C[C@@H]3C[C@@H](C3(C)C)[C@]2(C)O1)C(C)C (H-DEVVP-X1)	18	
CC(C)[C@H](NC(=O)[C@H](CCC(=O)O)NC(=O)[C@@H](N)CC(=O)O)C(=O)N[C@H](C(=O)N1CCC[C@H]1C(=O)N[C@@H](CCc1cccc(C(F)(F)F)c1)B1O[C@@H]2C[C@@H]3C[C@@H](C3(C)C)[C@]2(C)O1)C(C)C (H-DEVVP-X3)	25	
Cc1ccc(CC[C@H](NC(=O)[C@@H]2CCCN2C(=O)[C@@H](NC(=O)[C@@H](NC(=O)[C@H](CCC(=O)O)NC(=O)[C@@H](N)CC(=O)O)C(C)C)C(C)C)B2O[C@@H]3C[C@@H]4C[C@@H](C4(C)C)[C@]3(C)O2)cc1	17	
CC(C)CC[C@H](NC(=O)[C@@H]1CCCN1C(=O)[C@@H](NC(=O)[C@@H](NC(=O)[C@H](CCC(=O)O)NC(=O)[C@@H](N)CC(=O)O)C(C)C)C(C)C)B1O[C@@H]2C[C@@H]3C[C@@H](C3(C)C)[C@]2(C)O1 (H-DEVVP-X12)	39	

Further molecules by falling Ki (NS3), results first:

Ki (NS3) [nM]	IC50 (Neutrophil elastase) [nM]	SMILES
11		CCCC[C@H](NC(=O)[C@@H]1CCCN1C(=O)[C@@H](NC(=O)[C@@H](NC(=O)[C@H](CCC(=O)O)NC(=O)[C@@H](N)CC(=O)O)C(C)C)C(C)C)B1O[C@@H]2C[C@@H]3C[C@@H](C3(C)C)[C@]2(C)O1 (H-DEVVP-X14)
10		CC(C)[C@H](NC(=O)[C@H](CCC(=O)O)NC(=O)[C@@H](N)CC(=O)O)C(=O)N[C@H](C(=O)N1CCC[C@H]1C(=O)N[C@@H](CCCCc1ccccc1)B1O[C@@H]2C[C@@H]3C[C@@H](C3(C)C)[C@]2(C)O1)C(C)C
9		CC(C)[C@H](NC(=O)[C@H](CCC(=O)O)NC(=O)[C@@H](N)CC(=O)O)C(=O)N[C@H](C(=O)N1CCC[C@H]1C(=O)N[C@@H](CCc1cccc(F)c1)B1O[C@@H]2C[C@@H]3C[C@@H](C3(C)C)[C@]2(C)O1)C(C)C (H-DEVVP-X4)
8		CC(C)[C@H](NC(=O)[C@H](CCC(=O)O)NC(=O)[C@@H](N)CC(=O)O)C(=O)N[C@H](C(=O)N1CCC[C@H]1C(=O)N[C@@H](CCc1ccc(O)cc1)B1O[C@@H]2C[C@@H]3C[C@@H](C3(C)C)[C@]2(C)O1)C(C)C
8		CC[C@H](NC(=O)[C@@H]1CCCN1C(=O)[C@@H](NC(=O)[C@@H](NC(=O)[C@H](CCC(=O)O)NC(=O)[C@@H](N)CC(=O)O)C(C)C)C(C)C)B1O[C@@H]2C[C@@H]3C[C@@H](C3(C)C)[C@]2(C)O1
8		CC(C)C[C@H](NC(=O)[C@@H]1CCCN1C(=O)[C@@H](NC(=O)[C@@H](NC(=O)[C@H](CCC(=O)O)NC(=O)[C@@H](N)CC(=O)O)C(C)C)C(C)C)B1O[C@@H]2C[C@@H]3C[C@@H](C3(C)C)[C@]2(C)O1
8		CC(C)[C@H](NC(=O)[C@H](CCC(=O)O)NC(=O)[C@@H](N)CC(=O)O)C(=O)N[C@H](C(=O)N1CCC[C@H]1C(=O)N[C@@H](CCc1ccccc1)B1O[C@@H]2C[C@@H]3C[C@@H](C3(C)C)[C@]2(C)O1)C(C)C
7		CC(C)CCC[C@H](NC(=O)[C@@H]1CCCN1C(=O)[C@@H](NC(=O)[C@@H](NC(=O)[C@H](CCC(=O)O)NC(=O)[C@@H](N)CC(=O)O)C(C)C)C(C)C)B1O[C@@H]2C[C@@H]3C[C@@H](C3(C)C)[C@]2(C)O1
7		CC(C)[C@H](NC(=O)[C@H](CCC(=O)O)NC(=O)[C@@H](N)CC(=O)O)C(=O)N[C@H](C(=O)N1CCC[C@H]1C(=O)N[C@@H](CCc1ccc(-c2ccccc2)cc1)B1O[C@@H]2C[C@@H]3C[C@@H](C3(C)C)[C@]2(C)O1)C(C)C
6		CC(C)[C@H](NC(=O)[C@H](CCC(=O)O)NC(=O)[C@@H](N)CC(=O)O)C(=O)N[C@H](C(=O)N1CCC[C@H]1C(=O)N[C@@H](CCc1ccc(F)cc1)B1O[C@@H]2C[C@@H]3C[C@@H](C3(C)C)[C@]2(C)O1)C(C)C
5		CC(C)c1ccc(CC[C@H](NC(=O)[C@@H]2CCCN2C(=O)[C@@H](NC(=O)[C@@H](NC(=O)[C@H](CCC(=O)O)NC(=O)[C@@H](N)CC(=O)O)C(C)C)C(C)C)B2O[C@@H]3C[C@@H]4C[C@@H](C4(C)C)[C@]3(C)O2)cc1
4		CC(C)[C@H](NC(=O)[C@H](CCC(=O)O)NC(=O)[C@@H](N)CC(=O)O)C(=O)N[C@H](C(=O)N1CCC[C@H]1C(=O)N[C@@H](CCc1ccc(Br)cc1)B1O[C@@H]2C[C@@H]3C[C@@H](C3(C)C)[C@]2(C)O1)C(C)C
3		CC(C)[C@H](NC(=O)[C@H](CCC(=O)O)NC(=O)[C@@H](N)CC(=O)O)C(=O)N[C@H](C(=O)N1CCC[C@H]1C(=O)N[C@@H](CCc1ccc(Oc2ccccc2)cc1)B1O[C@@H]2C[C@@H]3C[C@@H](C3(C)C)[C@]2(C)O1)C(C)C
3		CC(C)[C@H](NC(=O)[C@H](CCC(=O)O)NC(=O)[C@@H](N)CC(=O)O)C(=O)N[C@H](C(=O)N1CCC[C@H]1C(=O)N[C@@H](CCc1ccc(C(C)(C)C)cc1)B1O[C@@H]2C[C@@H]3C[C@@H](C3(C)C)[C@]2(C)O1)C(C)C
3		CC(C)[C@H](NC(=O)[C@H](CCC(=O)O)NC(=O)[C@@H](N)CC(=O)O)C(=O)N[C@H](C(=O)N1CCC[C@H]1C(=O)N[C@@H](CCc1ccc(C2CCCCC2)cc1)B1O[C@@H]2C[C@@H]3C[C@@H](C3(C)C)[C@]2(C)O1)C(C)C
3		COc1ccc(CC[C@H](NC(=O)[C@@H]2CCCN2C(=O)[C@@H](NC(=O)[C@@H](NC(=O)[C@H](CCC(=O)O)NC(=O)[C@@H](N)CC(=O)O)C(C)C)C(C)C)B2O[C@@H]3C[C@@H]4C[C@@H](C4(C)C)[C@]3(C)O2)cc1
2		CC(C)[C@H](NC(=O)[C@H](CCC(=O)O)NC(=O)[C@@H](N)CC(=O)O)C(=O)N[C@H](C(=O)N1CCC[C@H]1C(=O)N[C@@H](CCc1ccc(Cl)cc1)B1O[C@@H]2C[C@@H]3C[C@@H](C3(C)C)[C@]2(C)O1)C(C)C
2		CC(C)[C@H](NC(=O)[C@H](CCC(=O)O)NC(=O)[C@@H](N)CC(=O)O)C(=O)N[C@H](C(=O)N1CCC[C@H]1C(=O)N[C@@H](CCc1ccc(C(F)(F)F)cc1)B1O[C@@H]2C[C@@H]3C[C@@H](C3(C)C)[C@]2(C)O1)C(C)C
